{"data": "Experimental data collected from several papers", "FLT3 D835H": "Receptor-type tyrosine-protein kinase FLT3 (FLT3, Homo sapiens, UniProt P36888, D835H)", "FLT3 N841I": "Receptor-type tyrosine-protein kinase FLT3 (FLT3, Homo sapiens, UniProt P36888, N841I)", "FLT3 D835Y": "Receptor-type tyrosine-protein kinase FLT3 (FLT3, Homo sapiens, UniProt P36888, D835Y)", "FLT3 R834Q": "Receptor-type tyrosine-protein kinase FLT3 (FLT3, Homo sapiens, UniProt P36888, R834Q)", "FLT3": "Receptor-type tyrosine-protein kinase FLT3 (FLT3, Homo sapiens, UniProt P36888)", "FLT3 K663Q": "Receptor-type tyrosine-protein kinase FLT3 (FLT3, Homo sapiens, UniProt P36888, K663Q)", "FLT3 D835V": "Receptor-type tyrosine-protein kinase FLT3 (FLT3, Homo sapiens, UniProt P36888, D835V)", "note": "Each line is one published result; the experiments were not run side by side."}
{"Compound": "O=C(NC1CCC1)c1ccc2nc(-c3cccc(NS(=O)(=O)NCCN4CCCCC4)c3)cn2c1", "target": "Receptor-type tyrosine-protein kinase FLT3 (FLT3, Homo sapiens, UniProt P36888, ITD)", "assay": "cell-free assay, competition with immobilised ligand", "conditions": "10 µM", "remaining binding": "100%"}
{"Compound": "CN1CCN(c2ccc(Nc3nccc(-c4ccccc4)n3)cc2C(F)(F)F)CC1", "target": "FLT3 D835H", "assay": "binding", "conditions": "10 µM", "remaining binding": "0.2%"}
{"Compound": "N[C@H]1CCN(c2nccc(-c3cnn4ncccc34)n2)C1", "target": "FLT3 N841I", "assay": "binding", "conditions": "1 µM", "remaining binding": "84%"}
{"Compound": "CO[C@@H](C)c1c(Nc2ccc([C@H](N(C)C(=O)C3CCS(=O)(=O)CC3)C(F)(F)F)cc2)cnc2cc(Cl)nn12", "target": "FLT3 D835Y", "assay": "cell-free assay, competition with immobilised ligand", "conditions": "1 µM", "remaining binding": "59%"}
{"Compound": "F[C@@H]1CCN(c2nccc(-c3cnn4ncccc34)n2)C1", "target": "FLT3 R834Q", "assay": "binding", "conditions": "1 µM", "remaining binding": "100%"}
{"Compound": "c1ccc(N2CCN(Cc3nc4ccccc4[nH]3)CC2)nc1", "target": "FLT3", "assay": "binding, competition with immobilised ligand", "conditions": "1 µM", "remaining binding": "100%"}
{"Compound": "COc1ncc2cc3ccccc3nc2c1C#N", "target": "FLT3 D835Y", "assay": "cell-free assay, competition with immobilised ligand", "conditions": "5 µM", "remaining binding": "92%"}
{"Compound": "Cc1cnc(Nc2ccc(C(=O)N3CCC(N4CCCC4)CC3)cc2)nc1-c1cc2ccccc2s1", "target": "FLT3 N841I", "assay": "binding, competition with immobilised ligand", "conditions": "1 µM", "remaining binding": "0%"}
{"Compound": "COc1cnc(Nc2cccc(S(N)(=O)=O)c2)nc1N1CCN(c2ccccc2)CC1", "target": "FLT3 K663Q", "assay": "binding, competition with immobilised ligand", "conditions": "1 µM", "remaining binding": "36%"}
{"Compound": "O=C(NCCCN1CCOCC1)c1ccc(Nc2ncc(Cl)c(-c3ccc(Cl)s3)n2)cc1", "target": "FLT3 K663Q", "assay": "binding, competition with immobilised ligand", "conditions": "1 µM", "remaining binding": "2%"}
{"Compound": "CN(c1nccc(-c2cnn3ncccc23)n1)C1CC1", "target": "FLT3 K663Q", "assay": "binding", "conditions": "1 µM", "remaining binding": "83%"}
{"Compound": "O=C(c1ccc(Nc2ncc(Cl)c(-c3ccc(Cl)s3)n2)cc1)N1CCC(N2CCCC2)CC1", "target": "FLT3 N841I", "assay": "binding, competition with immobilised ligand", "conditions": "1 µM", "remaining binding": "0.4%"}
{"Compound": "C[C@@H](c1ccc(-n2cnc3c(N)ncnc32)cc1)N1CCc2nn(C)c(Cc3ccccc3)c2C1=O", "target": "FLT3 N841I", "assay": "binding, competition with immobilised ligand", "conditions": "0.1 µM", "remaining binding": "97%"}
{"Compound": "CC1CCCN1c1nccc(-c2cnn3ncccc23)n1 (stereo not shown)", "target": "FLT3 D835Y", "assay": "binding", "conditions": "1 µM", "remaining binding": "100%"}
{"Compound": "O=C(NCCCN1CCOCC1)c1ccc(Nc2nccc(-c3cc4ccccc4s3)n2)cc1", "target": "FLT3 R834Q", "assay": "binding, competition with immobilised ligand", "conditions": "1 µM", "remaining binding": "43%"}
{"Compound": "O=C(NCC1CCOCC1)c1n[nH]cc1NC(=O)c1c(F)cccc1F", "target": "FLT3 D835H", "assay": "binding, competition with immobilised ligand", "conditions": "1 µM", "remaining binding": "98%"}
{"Compound": "Nc1ncc2c(n1)-c1c([nH]c3ccc(C#CC4CC4)cc13)CCCC2", "target": "FLT3", "assay": "binding, competition with immobilised ligand", "conditions": "1 µM", "remaining binding": "96%"}
{"Compound": "CNC(=O)[C@@H]1CC[C@@H](n2c(-c3ccc4cnccc4c3)nc3ccc(C(=O)NCc4cccc(C(N)=O)c4)cc32)C1", "target": "FLT3 K663Q", "assay": "binding, competition with immobilised ligand", "conditions": "1 µM", "remaining binding": "99%"}
{"Compound": "NS(=O)(=O)c1cc(NC(=O)C2(c3ccccc3Cl)CC2)ccc1Oc1cccc(Cl)c1", "target": "Receptor-type tyrosine-protein kinase FLT3 (FLT3, Homo sapiens, UniProt P36888, F691L/ITD)", "assay": "cell-free assay, competition with immobilised ligand", "conditions": "1 µM", "remaining binding": "100%"}
{"Compound": "CN(CCCC(F)(F)F)c1nccc(-c2cnn3ncccc23)n1", "target": "FLT3 K663Q", "assay": "binding", "conditions": "1 µM", "remaining binding": "88%"}
{"Compound": "CCN1CCN(Cc2ccc(C(=O)Nc3ccc(C)c(Oc4ccc5c(c4)CC(=O)N5)c3)cc2C(F)(F)F)CC1", "target": "FLT3 R834Q", "assay": "binding, competition with immobilised ligand", "conditions": "1 µM", "remaining binding": "100%"}
{"Compound": "C[C@@H]1CN(c2ccc3ncc(-c4ccc5[nH]nc(C6CC6)c5c4)n3n2)C[C@H](C)O1", "target": "FLT3", "assay": "binding, competition with immobilised ligand", "conditions": "0.5 µM", "remaining binding": "3%"}
{"Compound": "COc1ccnn2ncc(-c3ccnc(N(C)C)n3)c12", "target": "FLT3 R834Q", "assay": "binding", "conditions": "1 µM", "remaining binding": "87%"}
{"Compound": "O=C(c1ccc(Nc2nccc(-c3cc4ccccc4s3)n2)cc1)N1CCC(N2CCCC2)CC1", "target": "FLT3 D835H", "assay": "binding, competition with immobilised ligand", "conditions": "1 µM", "remaining binding": "29%"}
{"Compound": "O=C(NCCCC1CCCCC1)c1ccc(CNC(=O)c2cnn(-c3ccccc3)c2C(F)(F)F)cc1", "target": "FLT3 R834Q", "assay": "cell-free assay, competition with immobilised ligand", "conditions": "0.1 µM", "remaining binding": "100%"}
{"Compound": "c1cncc(-c2cccc(Nc3nccc(NC4CCCCC4)n3)c2)c1", "target": "FLT3 D835H", "assay": "binding, competition with immobilised ligand", "conditions": "10 µM", "remaining binding": "1.6%"}
{"Compound": "O=C(Nc1c[nH]nc1C(=O)NC1CCNCC1)c1cc(F)cc(F)c1", "target": "Receptor-type tyrosine-protein kinase FLT3, autoinhibited (FLT3, Homo sapiens, UniProt P36888)", "assay": "binding, competition with immobilised ligand", "conditions": "1 µM", "remaining binding": "85%"}
{"Compound": "COc1cnc(Nc2cccc(S(N)(=O)=O)c2)nc1N1CCN(c2ccccc2)C(=O)C1", "target": "FLT3 N841I", "assay": "binding, competition with immobilised ligand", "conditions": "1 µM", "remaining binding": "96%"}
{"Compound": "Cc1cnn2ncc(-c3ccnc(N(C)C)n3)c2c1", "target": "FLT3 K663Q", "assay": "binding", "conditions": "1 µM", "remaining binding": "100%"}
{"Compound": "CN(C)C(=O)Cn1cc(-c2nc([C@@](C)(c3ccc(-c4cnc(N)nc4)cc3)C3CC3)no2)cn1", "target": "FLT3", "assay": "cell-free assay, competition with immobilised ligand", "conditions": "1 µM", "remaining binding": "97%"}
{"Compound": "CN1CCN(c2ccc(Nc3nccc(-c4cccc([N+](=O)[O-])c4)n3)cc2C(F)(F)F)CC1", "target": "FLT3 D835V", "assay": "binding", "conditions": "10 µM", "remaining binding": "0%"}
{"Compound": "NS(=O)(=O)c1cc(NC(=O)Cc2ccccc2)ccc1Oc1cccc(Cl)c1", "target": "FLT3 K663Q", "assay": "cell-free assay, competition with immobilised ligand", "conditions": "1 µM", "remaining binding": "99%"}
{"Compound": "C=CC(=O)N1CCC(C(=O)NCC(=O)N2CCN(c3nc(-c4cnc(N)nc4C(F)F)nc(N4CCOCC4)n3)CC2)CC1", "target": "FLT3 D835H", "assay": "binding, competition with immobilised ligand", "conditions": "1 µM", "remaining binding": "100%"}
{"Compound": "O=c1nc(-c2ccccn2)sc2ccccc12", "target": "FLT3", "assay": "binding, competition with immobilised ligand", "conditions": "1 µM", "remaining binding": "93%"}
{"Compound": "O=C(c1ccc(Nc2ncc(Cl)c(-c3cc4ccccc4s3)n2)cc1)N1CCC(N2CCCC2)CC1", "target": "FLT3 D835V", "assay": "binding, competition with immobilised ligand", "conditions": "1 µM", "remaining binding": "1.3%"}
{"Compound": "Cc1c(C(=O)O)cc(-c2ccc(C3CCNCC3)cc2)c2ccc(-c3ccc(C(F)(F)F)cc3)cc12", "target": "FLT3", "assay": "binding, competition with immobilised ligand", "conditions": "1 µM", "remaining binding": "100%"}
{"Compound": "N#Cc1ccccc1CSc1nnc2c(n1)[nH]c1ccccc12", "target": "FLT3", "assay": "binding, competition with immobilised ligand", "conditions": "10 µM", "remaining binding": "84%"}
